This is a sample that favours compounds with a hit; in the whole collection about 1.4% have one here.
DDE Tn6 FP inh – disrupts Tn6 cyclic peptide binding to fibrin D-Dimer-E complex; P02675; Fibrin DD(E) TRITC-Tn6 fluorescence polarization displacement; inhibition, % at 8.3 µM; actives 0.21% (n = 370,000); AID 720509;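 active = inhibition above a per-campaign cutoff: mean of compounds within control limits plus 3 SD, cut at about 15% in these data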;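 note: 0% = median of all compound wells on the plate and 100% = blocking peptide control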
Target sequence (P02675 whole entry, looked up): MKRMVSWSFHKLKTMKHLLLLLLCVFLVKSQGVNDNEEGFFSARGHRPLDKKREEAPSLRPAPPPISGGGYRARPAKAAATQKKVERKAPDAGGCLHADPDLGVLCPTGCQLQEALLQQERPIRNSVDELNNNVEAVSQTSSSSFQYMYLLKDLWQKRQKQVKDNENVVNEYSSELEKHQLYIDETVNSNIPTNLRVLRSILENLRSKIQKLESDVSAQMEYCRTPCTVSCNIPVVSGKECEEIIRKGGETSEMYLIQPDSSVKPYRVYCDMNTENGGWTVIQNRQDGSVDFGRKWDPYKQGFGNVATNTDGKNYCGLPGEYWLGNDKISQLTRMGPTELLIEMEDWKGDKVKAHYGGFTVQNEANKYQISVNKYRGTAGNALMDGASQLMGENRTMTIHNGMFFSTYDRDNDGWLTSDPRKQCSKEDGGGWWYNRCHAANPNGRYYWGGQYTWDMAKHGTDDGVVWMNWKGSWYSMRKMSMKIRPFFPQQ
cardiac RTF act – increases calcium sensitivity of human cardiac regulated thin filaments; IANBD-labeled TnC RTF fluorescence at EC20 calcium; 0% EC20 calcium, 100% full calcium; activation, % at 7.2 µM; actives 0.24% (n = 340,000);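 active = activation above the mean over all tested compounds plus 3 SD, cut at about 30% in these data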;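 note: rise in fluorescence read as greater calcium sensitivity of cardiac thin filaments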
CRFBP-R2 agonist – CRF-BP/CRF-R2 complex agonism. HEK293 CRF-R2/CRF-BP, calcium dye fluorescence (FLIPR); percent of saturating CRF peptide response. activation, % at 13.2 µM. actives 0.46% (n = 350,000). AID 588473;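 active = activation of at least 50%, plus an integration ratio under a set limit after plate pattern correction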;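 note: plate controls were neutral control wells without compound for no effect and CRF at EC100 for full effect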
DDE Tn7 FP inh – DD(E)-Tn7 binding inhibition, primary FP screen; P02675; FP displacement of FITC-Tn7 peptide from fibrin DD(E); 0% = median of compound wells per plate; inhibition, % at 8.3 µM; actives 0.13% (n = 370,000);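 active = inhibition above the mean of compounds falling within the control limits plus 3 SD of them, cut at about 14% in these data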;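 note: 0% = plate median of compound wells and 100% = 10 µM Aha-Tn7 peptide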
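Measure: % inhibition scaled between sample-field median and high-control FP; Test system: human fibrin DD(E); Quantity: 2 µM final DD(E) protein; Doses: one dose, 8.3 µM nominal; Schedule: compound with protein 10 min, then 3 h after probe, room temperature; Detection: fluorescence polarization; Medium: Tris buffer with calcium and detergent, pH 7.8.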
RTF Ca sens inh – cardiac RTF calcium desensitization; P19429+P45379; IANBD-labeled cardiac RTF, Ca2+ fluorescence; inhibition, % at 7.15 µM; actives 0.12% (n = 340,000); AID 493244;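 active = inhibition above the mean inhibition of all tested compounds plus 3 SD, cut at about 17% in these data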;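 note: assay run at fixed EC70 calcium of 1.6 mM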
CRFR2-BP antag – antagonists of CRF-binding protein/CRF-R2 receptor complex. HEK293 CRF-R2/CRF-BP, CRF-induced calcium fluorescence. inhibition, % at 11.8 µM. actives 0.59% (n = 350,000). AID 588475;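 active = inhibition of the ligand-induced calcium signal above about 50% at the single tested concentration, limit read from the data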
* = called active by the depositor; i = inactive; / = no result shown; ! = repeats disagree.

SMILES	DDE Tn6 FP inh	cardiac RTF act	CRFBP-R2 agonist	DDE Tn7 FP inh	RTF Ca sens inh	CRFR2-BP antag
CC1CC(C)CN(C(=O)CSc2nc(Cc3cccs3)nc3ccccc23)C1 (stereo not given)	-7.4	8.3	-0.6	2.0	-10.0	153.5*
COc1ccc(N(CC(=O)NCCSc2ccccn2)S(=O)(=O)c2ccccc2)cc1OC	-7.6	2.2	-0.2	0.1	-14.8	-10.0
CCN(CC)c1ccc2cc(C(=O)NNC(=O)c3ccc(S(=O)(=O)N4CCCCC4)cc3)c(=O)oc2c1	0.8	3.4	266.2*	4.8	-6.7	-294.7
O=C1NC(=S)S/C1=C\c1coc2ccc(O)cc2c1=O	-10.5	3.2	-1.5	-2.2	-8.9	96.4*
Cc1c(O)cc2c(c1O)C(=O)CC(c1ccccc1)O2 (stereo not given)	-4.3	-5.8	105.3*	-8.2	-1.2	-38.2
O=C(NC(=S)NNC(=O)c1ccccc1O)c1ccc(F)cc1	-1.1	-3.8	31.9	2.2	0.9	10.6
O=C(NCc1ccc2c(c1)OCO2)c1c(F)c(F)c(F)c(F)c1F	0.4	1.9	-1.8	3.1	-6.8	61.4*
Cn1c(=O)[nH]c2c(Br)nccc21	0.4	/	/	-5.8	/	/
Cc1ccc(C2=C(O)c3ccccc3C(=O)C2=O)cc1	6.5	-0.5	-0.8	-4.1	-7.9	-11.6
CC(=O)c1c(C)[nH]c(C(=O)CN2C(=O)NC(C)(c3ccc(C)cc3)C2=O)c1C (stereo not given)	-4.3	4.2	77.3*	0.2	-5.2	-77.3
CCN(CC)c1ccc(N=Cc2ccc(N(CC)CC)cc2O)cc1	-4.9	15.0	93.9*	-2.5	-19.8	-125.2
COc1ccc2c(CCNC(N)=S)c[nH]c2c1	7.3	2.4	1.3	4.1	4.7	-0.1
O=[N+]([O-])c1ccc2[nH]c(=S)[nH]c2c1	-1.1	5.2	0.6	-5.1	1.5	10.3
Cn1cnc([N+](=O)[O-])c1S(=O)(=O)Oc1ccc(Cl)cc1	1.4	1.7	15.8	6.1	1.3	34.4
COc1cccc(OC)c1NC(=O)OC1CCC12CCC(c1ccccc1)CC2 (stereo not given)	0.3	/	/	-4.5	/	/
COc1ccccc1N1C(=O)c2cccc3c(N(C)CCO)ccc(c23)C1=O	3.4	51.6*	110.5*	-2.3	-63.2	-104.4
CN1CCN(C2CCCCC2NS(=O)(=O)c2ccc(Cl)cc2)CC1 (stereo not given)	/	-2.9	-0.5	/	0.9	-1.6
O=C1CSC(=S)N1N=Cc1c(F)cccc1Cl	5.7	/	55.2*	7.5	/	29.2
O=C(NCc1cccc(F)c1)c1cccc2c1C(=O)c1ccc(N3CCCC3)cc1S2(=O)=O	/	76.1*	91.3*	/	-84.7	-49.3
CCOC(=O)C1CCCN(C2CC(=O)N(c3ccc(N4C(=O)CC(N5CCCC(C(=O)OCC)C5)C4=O)cc3)C2=O)C1 (stereo not given)	1.1	3.4	0.2	0.0	-6.0	-8.5
O=C(Nc1ccccc1SCC1CSc2nc3ccccc3c(=O)n21)c1ccccc1 (stereo not given)	-6.2	-2.4	-3.1	-0.9	-4.6	66.6*
OC(c1ccc(-c2ccccc2)cc1)c1ncc(-c2ccc(F)cc2)[nH]1 (stereo not given)	-5.3	/	/	-9.0	/	/
O=C(O)c1ccc(N/N=C/c2ccc(-c3cccc(Cl)c3)o2)cc1	-14.9	-1.5	-0.9	4.2	-12.5	17.4
COc1cccc(CNC(=O)c2ccc(S(=O)(=O)N3CCOCC3)cc2)c1	-6.2	9.2	0.4	2.5	-5.5	24.0
COc1ccc(C2=NN(c3ccc(C=O)cc3)C(c3ccccc3)C2)cc1 (stereo not given)	/	/	0.9	/	/	-7.7
SMILES	DDE Tn6 FP inh	cardiac RTF act	CRFBP-R2 agonist	DDE Tn7 FP inh	RTF Ca sens inh	CRFR2-BP antag
CCN(CC)c1ccc(NC(=O)Nc2ccc(C(C)=O)cc2)cc1	0.0	-1.3	2.5	-1.5	4.7	-12.2
CC(OC(=O)c1c2c(nc3ccccc13)/C(=C\c1ccc3c(c1)OCO3)CCC2)C(=O)Nc1ccc(S(N)(=O)=O)cc1 (stereo not given)	/	114.9*	314.4*	/	i	-302.3
COc1ccc(-c2cccc(NS(=O)(=O)c3cccc([N+](=O)[O-])c3)c2)nn1	-12.4	-6.1	6.8	2.3	-1.1	58.0*
Cc1ccc(C)c(NC(=O)c2ccccc2O)c1	4.2	-7.0	62.5*	1.1	-11.1	25.0
COc1ccc(CNCC#Cc2ccccc2)c(OC)c1	-1.9	/	/	0.9	/	/
CCOC(=O)N1CCN(C(=O)c2ccc3nc(SCc4ccc(F)cc4)n(C)c3c2)CC1	0.7	0.8	-5.2	0.3	-10.8	51.0*
COc1ccc(NC(=O)Nc2ccc(O)c3ccccc23)cc1	-0.7	/	-4.7	-5.2	/	50.4*
O=C1CC(O)(C(F)(F)F)Oc2c1ccc1ccccc21 (stereo not given)	-2.4	1.3	61.6*	-3.5	-2.8	65.0*
CCOc1ccc(/C=N/NC(=O)CN2CCCCCCC2)cc1	7.1	7.1	3.5	0.1	-9.5	56.9*
COc1ccc(C(=O)Nn2c(SCC(=O)N3CCC(C)CC3)nc3ccccc3c2=O)cc1	-4.3	-0.8	-1.2	2.0	-5.5	-9.9
Oc1c(N=Nc2ccccn2)ccc2ccccc12	2.4	-0.6	99.0*	-4.5	-2.5	-90.8
COC[C@H]1CCCN1c1cccc2c1S(=O)(=O)N(C1CC1)CCCO2	1.5	/	/	5.0	/	/
CC(=O)N1CCCN(Cc2nc(C3(c4ccc(C)cc4)CCCC3)no2)CC1	-1.5	-3.2	0.6	2.2	-7.5	-15.6
CCCCCCn1c(=O)[nH]c2nc3cc(N)ccc3nc2c1=O	-2.5	/	274.7*	-5.1	/	-307.7
C=CCN(CC=C)S(=O)(=O)c1ccc(C(=O)Nc2nnc(COC)o2)cc1	-3.9	4.3	-0.2	-0.7	10.9	-8.6
COc1ccc(-c2nnc(SCc3ccccn3)n2C)cc1	-10.9	-1.9	4.4	-2.2	-15.4	2.1
Cc1cc(C(=O)NNC(=O)C(CCC(N)=O)NS(=O)(=O)c2ccc(Cl)cc2)c(C)o1 (stereo not given)	6.2	0.8	-0.4	2.1	0.9	67.4*
COc1ccccc1N1CCN(C(c2ccc(Cl)cc2)c2nnnn2C(C)(C)C)CC1 (stereo not given)	0.5	0.1	-1.6	1.4	-2.9	119.0*
C[C@H]1[C@@H](OC(=O)Nc2ccc(C#N)cc2)CC[C@@]23CCCN2C(=O)CCC[C@@H]13	1.8	/	/	-1.6	/	/

Source: PubChem BioAssay
